Cneo AK release = Cryptococcus neoformans lysis via adenylate kinase release; C. neoformans lysis, adenylate kinase release luminescence, 4 h; normalised: neutral wells 0, clomiphene wells 100; lysis activity, % at 15 µM; hit rate 0.2% among 360,000; AID 651654;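 active = mean lysis activity across replicates of at least 80%, whatever share of replicates individually reach that level; inactive = mean lysis activity below 80%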
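Assay system: Cryptococcus neoformans yeast cells / Dosing: single-point compound dose / Timing: 4 h at 37 °C static, read 1 h later / Measured by: luminescence of released adenylate kinase using an AK detection reagent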
SIRT5 inh = inhibitors of human sirtuin-5 desuccinylase; Purified SirT5, succinyl-peptide AMC, trypsin-coupled fluorescence; inhibition, % at 15 µM; hit rate 1.1% among 330,000; in the data active = inhibition above about 15%
Target sequence (Q9NXA8 whole entry, looked up): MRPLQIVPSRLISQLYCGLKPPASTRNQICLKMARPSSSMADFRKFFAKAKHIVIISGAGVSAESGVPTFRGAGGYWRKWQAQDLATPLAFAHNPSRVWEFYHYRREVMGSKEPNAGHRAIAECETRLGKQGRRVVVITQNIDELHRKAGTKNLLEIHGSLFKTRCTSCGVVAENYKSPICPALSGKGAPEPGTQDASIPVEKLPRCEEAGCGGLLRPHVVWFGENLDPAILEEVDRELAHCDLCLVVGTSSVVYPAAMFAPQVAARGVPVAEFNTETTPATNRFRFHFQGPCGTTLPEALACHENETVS
Statin myotox sup = suppression of simvastatin myotoxicity | C2C12 myotubes + simvastatin, ATP luminescence, 48 h; scaled: DMSO 0, geranylgeraniol control 100 | rescue of ATP level, % at 7.49 µM | hit rate 0.78% among 330,000;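 active = mean ATP rescue above about 67%, or every replicate alone reaching that limit, limit read from the data, passing the limit was not always enough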;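 note: myotubes were challenged with 10 µM simvastatin during compound exposure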
rRNA inh HTS = selective bacterial rRNA inhibition in E. coli; GFP signal change (wild-type ribosome), % (no concentration beside the values); E. coli WT GFP vs humanized-ribosome RFP mutants, fluorescence, 24 h; hits give low values; DMSO median 0, no signal -100; AID 720706; hit rate 1.6% among 350,000;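 active = significant combined selectivity score with lowered wild-type GFP, culture density cut under 30%, mutant RFP and density less affected; inactive = any of these conditions unmet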
S100A4 inh HTS = blocks human S100A4 binding to myosin IIA peptide; P26447; S100A4/TAMRA-MyoIIA peptide fluorescence polarization; inhibition, % at 10.7 µM; hit rate 0.14% among 360,000; AID 652163;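 active = mean inhibition of at least 70% across replicates, with every replicate also reaching that level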
Target sequence (P26447 whole entry, looked up): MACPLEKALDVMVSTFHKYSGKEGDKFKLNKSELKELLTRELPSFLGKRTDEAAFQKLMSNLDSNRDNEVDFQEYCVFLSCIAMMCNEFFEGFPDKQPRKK
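Test system: S100A4 monomer protein; Medium: HEPES pH 7.2 with CaCl2, KCl, NaCl, DTT, Triton; Probe or stimulus: TAMRA-labelled myosin IIA heavy-chain peptide probe, 5 nM; Doses: one dose per compound; Times: polarization read 5 min after assay mix addition, stable 5–60 min; Benchmarks: neutral control DMSO, positive control TFP.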
PGC1a acetyl inh = lowers PGC1a acetylation signal in U2OS cells | AlphaScreen anti-acetyl-lysine; with virally co-expressed GCN5 acetyltransferase | inhibition, % at 15.6 µM | AID 651687 | hit rate 0.17% among 350,000;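 active = every replicate shows inhibition of at least 40%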;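 note: 0% = neutral control wells and 100% = positive control wells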
An asterisk follows results filed as active; · = no result given; ! = a repeat was not active. An excerpt weighted towards active compounds, which were near 3% of everything screened.

SMILES | Cneo AK release | SIRT5 inh | Statin myotox sup | rRNA inh HTS | S100A4 inh HTS | PGC1a acetyl inh
Cc1cc(NCCCn2ccnc2)n2ncc(-c3ccc(Cl)cc3)c2n1 | -12 | · | -151 | · | · | -9
CC1CCCN(CCOCCSc2ccccc2)C1 (stereo not drawn) | · | 21* | · | 3 | -6 | ·
CN(C)S(=O)(=O)c1ccc(C(=O)NCCOc2ccc(F)cc2)cc1 | -2 | -3 | 146* | -7 | 3 | 6
COc1ccccc1/C=C/C(=O)NCC(=O)N/N=C/c1ccc(C)o1 | · | 100* | -4 | 6 | -2 | 8
COc1ccc(S(=O)(=O)Nc2ccc3c(c2)C(=O)N([C@@H](C)CO)C[C@H](C)[C@H](CN(C)S(=O)(=O)c2ccc(F)cc2)OCCCC[C@H](C)O3)cc1 | 6 | 10 | 174* | 0 | -34 | -15
C[C@@H]1CN(C)C(=O)c2cc(NS(C)(=O)=O)ccc2O[C@@H]1CN(C)C | · | · | · | 1 | · | ·
C[C@H](CO)N1C[C@H](C)[C@@H](CN(C)S(=O)(=O)c2cccs2)Oc2ccc(NC(=O)CCC(F)(F)F)cc2C1=O | 3 | 25*! | -15 | 1 | -1 | 0
COc1ccc(NC(=O)N(C)C[C@@H]2Oc3ccc(NC(=O)CCN4CCOCC4)cc3CC(=O)N([C@@H](C)CO)C[C@H]2C)cc1 | 0 | 1 | -10 | 0 | 15 | 4
COc1ccc2c3c(n(C)c2c1)[C@H](CO)N(C(=O)C1CCCC1)CC31CCN(C(=O)CC2CC2)CC1 | · | 0 | · | -2 | 5 | -1
CCCOc1ccc(N2C(=O)CC(SCCc3nc4ccccc4[nH]3)C2=O)cc1 (stereo not drawn) | · | -7 | · | -31* | 3 | ·
Fc1ccc(NC(=S)Nc2cccnc2)cc1Cl | · | -3 | · | -54 | -1 | ·
C[C@H](CO)N1C[C@H](C)[C@@H](CN(C)CC2CCCCC2)Oc2c(NC(=O)Cc3ccccc3)cccc2C1=O | 2 | 21* | 13 | -45 | 18 | ·
CC[C@H](C)[C@@H]1OC(=O)[C@@H](C)[C@@H](CC)NC(=O)[C@H](C)N(C)C(=O)C(C)(C)C(=O)C(C)NC(=O)[C@H](Cc2ccccc2)N(C)C(=O)[C@H](C(C)C)N(C)C(=O)CNC(=O)[C@H](CC(C)C)N(C)C(=O)CNC1=O (stereo partly drawn) | -18 | · | -54 | · | · | 76*
O=C(Nc1cccc(Cl)c1)c1cccc(Oc2ccc([N+](=O)[O-])cc2Cl)c1 | 3 | · | -1 | 1 | -4 | ·
CCN1[C@@H]2c3ccc(-c4ccncc4)c(=O)n3C[C@@H]2[C@@H](CO)[C@@H]1C(=O)NCc1ccccc1 | -3 | -1 | 0 | -1 | 1 | 7
C/C(=N/NC(=O)c1cc(C)[nH]n1)c1ccco1 | · | 0 | · | 17 | 7 | -12
COC(=O)[C@@H]1[C@@H](CO)[C@@H]2Cn3c(cccc3=O)[C@@H]2N1C(=O)C1CC1 | 2 | 1 | 15 | 4 | 22 | -1
O=c1[nH]c2ccccc2nc1-c1c[nH]c2ccccc12 | -5 | -2 | 7 | -26* | -4 | -6
CC(C)(C)C(=O)c1c(N)[nH]c(C(=O)c2ccccc2)c1-c1ccc(Cl)cc1Cl | · | -4 | · | -30* | -18 | ·
COCCn1c(C)cc(C(=O)CSc2nc3ccccc3o2)c1C | -1 | · | 85* | · | · | -2
CCCN1[C@@H]2Cn3c(ccc(-c4ccccc4)c3=O)[C@H]1[C@@H](C(=O)N1CCCCC1)[C@@H]2CO | -6 | -4 | 4 | 1 | 5 | ·
COCCn1c(N)c(C(=O)Nc2sc3c(c2C(=O)OC)CCCC3)c2nc3ccccc3nc21 | 1 | · | 99* | · | · | 5
C[C@@H]1CN([C@@H](C)CO)C(=O)c2cc(NS(=O)(=O)c3ccc(F)cc3)ccc2O[C@@H](C)CCCCO[C@H]1CN(C)Cc1ccc(C(F)(F)F)cc1 | 6 | 28* | · | -2 | -7 | 6

Assay outcomes from PubChem.
